Here are results for 20 molecules from paper PMC3823002 (Journal of Cellular and Molecular Medicine, 2009).

One assay concerns endothelial GM7373 cells. As to the kind of experiment: GM7373 cell proliferation triggered by different mitogenic stimuli. Format: cell-based, bovine.
For a further assay, the system named is FGF2. As to the kind of experiment: STD NMR analysis of peptide/FGF2 interaction. Format: binding, human. The conditions noted are these: STD NMR in the presence of 50 μM FGF2, reducing conditions; result in words. The method in brief:
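500 MHz STD NMR used 50 µM FGF2 plus 1.9 mM peptide in 30 mM phosphate (95% D2O), 8 mM DTT, 40 mM NaCl, pH 6.8. Saturation lasted 3 s, with a 30 ms T1ρ filter and 192 transients. Off-resonance reference minus saturated spectrum gave STD; the factor is ISTD/I0. A peptide-only control was run. Titrations spanned 1:10–1:100 FGF2:peptide at 280 K.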

Another assay concerns the target FGF2/FGFR1 interaction (Homo sapiens, UniProt P09038). In words: BIAcore competition: binding of free FGF2 to immobilized sFGFR1. The settings on record: FGF2 50 nM, sFGFR1(IIIc)/Fc chimera-coated BIAcore sensor chip; for effect on binding of FGF2 to immobilized sFGFR1(IIIc)/Fc chimera: peptide 1.0 μM.
For assay [1], the system named is VEGF/VEGFR2/KDR interaction. In words: BIAcore competition: binding of free VEGF to immobilized sKDR/Fc chimera. On the set-up: species or system human. The conditions noted are these: 45 nM VEGF injected for 4 min., peptide 300 μM; data not shown. The procedure, abridged:
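sKDR/Fc (20 µg/ml in 10 mM sodium acetate, pH 5.3) was amine-coupled to an EDC/NHS-activated CM5 chip (~0.06 pmol/mm2), then ethanolamine-neutralized. VEGF (45 nM) was injected for 4 min with or without 300 µM test peptide. Response (RU) was read at end of injection and plotted as percentage of maximal bound analyte.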
A general note: SPR reads the build-up and loss of mass on a sensor chip optically.

In assay [2] the target is Fibroblast growth factor-2 (human). As to the kind of experiment: SPR.

Chain of FGF2/FGFR1 interaction (P09038 134-288): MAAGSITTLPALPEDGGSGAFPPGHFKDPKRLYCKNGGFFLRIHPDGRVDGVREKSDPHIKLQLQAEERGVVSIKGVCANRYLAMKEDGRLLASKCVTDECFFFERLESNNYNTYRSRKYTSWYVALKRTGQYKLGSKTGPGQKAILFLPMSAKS

Take Ac-ARPSA-NH2: the “inhibition of GM7373 cell proliferation, any mitogen” value in the assay on endothelial GM7373 cells (FGF2, FGF1, FGF8b, VEGF, EGF, DAG, TPA or 10% FCS, control peptide) is “No inhibition”. In the assay on FGF2, the “FGF2 binding deduced from STD spectrum” value is “reduced STD amplification factor”. Moreover, the “effect on binding of FGF2 to immobilized sFGFR1(IIIc)/Fc chimera” value on FGF2/FGFR1 interaction is recorded as “No effect”.

Ac-ARPCA-NH2: in assay [1], the “binding of VEGF to immobilized sKDR/Fc chimera” value is given as “did not prevent”. In addition, in the assay with endothelial GM7373 cells (FGF2 0.55 nM, peptide 66 μM, 0.4% FCS, 24 hrs, cell counting, triplicate), the “GM7373 cell proliferation triggered by FGF2” value is reported as “inhibits”. Besides, the “GM7373 cell proliferation triggered by FGF8b” value in the assay with endothelial GM7373 cells (FGF8b 1.66 nM, peptide 66 μM, 24 hrs, cell counting, triplicate) is “inhibits”. Further, on FGF2/FGFR1 interaction, the “binding of FGF2 to immobilized FGFR1 ID50” value turned out to be 30 µM and the “effect on binding of FGF2 to immobilized sFGFR1(IIIc)/Fc chimera” value is recorded as “significantly inhibits”.

As for Ac-ARPCG-NH2, the “FGF2 binding deduced from STD spectrum” value in the assay on FGF2 is “absence of STD signals”.

For the molecule Ac-GRPCA-NH2, in the assay on FGF2, the “FGF2 binding deduced from STD spectrum” value is listed as “still able to bind FGF2”.

As for H-ARPCA-NH2, the “FGF2 binding deduced from STD spectrum” value with FGF2 was “absence of STD signals”.

Consider Ac-APCRA-NH2 [Ac-APCRA-NH2, partially scrambled pentapeptide], for which the concentration for half-maximal inhibition (IC50) in assay [2] is 800 µM.

Take Ac-ARPVA-NH2 [Ac-ARPVA-NH2]: the IC50 in assay [2] is greater than 3000 µM.

In assay [2], Ac-GRPCG-NH2 [Ac-GRPCG-NH2] displayed an IC50 greater than 3000 µM.

Regarding Ac-ALPCA-NH2 [Ac-ALPCA-NH2], the 50% inhibitory concentration (IC50) in assay [2] is greater than 3000 µM.

Ac-ESLARPCAPGAPAE-NH2 [PTX3-(97-110) peptide Ac-…-NH2]: in assay [2], the IC50 stood at 300 µM.

In assay [2], Ac-ARPCG-NH2 [Ac-ARPCG-NH2] returned a concentration for half-maximal inhibition (IC50) of 1000 µM.

For Ac-APGAPAEARL-NH2 [PTX3-(104-113) peptide Ac-…-NH2], in assay [2], the half-inhibitory concentration (IC50) amounted to 2000 µM.

In assay [2], Ac-PARAC-NH2 [Ac-PARAC-NH2, scrambled pentapeptide] displayed an IC50 of 1000 µM.

In the case of Ac-ARPMA-NH2 [Ac-ARPMA-NH2], the IC50 in assay [2] is greater than 3000 µM.

In assay [2], Ac-GRPCA-NH2 [Ac-GRPCA-NH2] registered a half-inhibitory concentration (IC50) of 80 µM.

H-ARPCA-NH2 [H-ARPCA-NH2, non-acetylated pentapeptide] returned an IC50 in assay [2] of 2000 µM.

In the case of Ac-ARACA-NH2 [Ac-ARACA-NH2], in assay [2], the IC50 was greater than 3000 µM.

Take Ac-ARPCAPGAPAEARL-NH2 [PTX3-(100-113) peptide Ac-…-NH2]: in assay [2], the IC50 was 500 µM.

Ac-ARPSA-NH2 [Ac-ARPSA-NH2] registered an IC50 in assay [2] greater than 3000 µM.

In assay [2], Ac-ESLARPCAPGA-NH2 [PTX3-(97-107) peptide Ac-…-NH2] yielded an IC50 of 300 µM.

As a reminder, the IC50 is the concentration that inhibits the measured activity by half.
